# System: Hepatitis B virus
# Assay: The EC50 value was measured on hepatitis B virus
# Format: functional, organism-based
# Details: not given
# Outline: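 Anti-HBV activity assayed in 2.2.15 cells; EC50 (μM) reported.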
row,Structure (SMILES),EC50 [µM]
1,O=c1ccn([C@H]2O[C@@H](CO)C=C2F)c(=O)[nH]1,> 10
2,Cc1cn([C@H]2O[C@@H](CO)C=C2F)c(=O)[nH]c1=O,> 10
3,OC[C@H]1C=C(F)[C@@H](n2cnc3c(O)ncnc32)O1,> 10
4,Nc1nc(Cl)c2ncn([C@H]3O[C@@H](CO)C=C3F)c2n1,> 10
5,Nc1nc(O)c2ncn([C@H]3O[C@@H](CO)C=C3F)c2n1,> 10
6,O=c1ccn([C@@H]2O[C@@H](CO)C=C2F)c(=O)[nH]1,> 10
7,Nc1nc(=O)n([C@@H]2O[C@@H](CO)C=C2F)cc1F,> 10
8,Cc1cn([C@H]2C[C@H](N=[N+]=[N-])[C@@H](CO)O2)c(=O)[nH]c1=O [ZIDOVUDINE],> 10

# More lines, now with the values ahead:
row,EC50 [µM],Structure (SMILES)
1,> 10,Nc1nc(F)nc2c1ncn2[C@@H]1O[C@@H](CO)C=C1F
2,> 10,OC[C@H]1C=C(F)[C@H](n2cnc3c(O)ncnc32)O1
3,> 10,Nc1ncnc2c1ncn2[C@@H]1O[C@@H](CO)C=C1F
4,> 10,Cc1cn([C@@H]2O[C@@H](CO)C=C2F)c(=O)[nH]c1=O
5,> 10,Nc1nc(Cl)c2ncn([C@@H]3O[C@@H](CO)C=C3F)c2n1
6,> 10,Nc1nc(O)c2ncn([C@@H]3O[C@@H](CO)C=C3F)c2n1
7,0.18,Nc1ccn([C@H]2O[C@@H](CO)C=C2F)c(=O)n1
8,1.7,Nc1ncnc2c1ncn2[C@H]1O[C@@H](CO)C=C1F
9,0.225,Nc1nc(=O)n([C@H]2O[C@@H](CO)C=C2F)cc1F
10,> 10,Nc1ccn([C@@H]2O[C@@H](CO)C=C2F)c(=O)n1
11,> 10,Nc1nc(F)nc2c1ncn2[C@H]1O[C@@H](CO)C=C1F

# System: Vero
# Assay: Inhibitory activity was evaluated in Vero cells.
# Format: functional, cell-based
# Details: Chlorocebus sabaeus
row,Structure (SMILES),IC50 [µM]
1,Nc1nc(F)nc2c1ncn2[C@@H]1O[C@@H](CO)C=C1F,> 100
2,OC[C@H]1C=C(F)[C@H](n2cnc3c(O)ncnc32)O1,> 100
3,Nc1ncnc2c1ncn2[C@@H]1O[C@@H](CO)C=C1F,> 100
4,Cc1cn([C@@H]2O[C@@H](CO)C=C2F)c(=O)[nH]c1=O,> 100
5,Nc1nc(Cl)c2ncn([C@@H]3O[C@@H](CO)C=C3F)c2n1,> 100
6,Nc1nc(O)c2ncn([C@@H]3O[C@@H](CO)C=C3F)c2n1,> 100
7,Nc1ccn([C@H]2O[C@@H](CO)C=C2F)c(=O)n1,> 100
8,Nc1ncnc2c1ncn2[C@H]1O[C@@H](CO)C=C1F,> 100
9,Nc1nc(=O)n([C@H]2O[C@@H](CO)C=C2F)cc1F,> 100
10,Nc1ccn([C@@H]2O[C@@H](CO)C=C2F)c(=O)n1,> 100
11,Nc1nc(F)nc2c1ncn2[C@H]1O[C@@H](CO)C=C1F,173
12,O=c1ccn([C@H]2O[C@@H](CO)C=C2F)c(=O)[nH]1,> 100
13,Cc1cn([C@H]2O[C@@H](CO)C=C2F)c(=O)[nH]c1=O,> 100
14,OC[C@H]1C=C(F)[C@@H](n2cnc3c(O)ncnc32)O1,> 100
15,Nc1nc(Cl)c2ncn([C@H]3O[C@@H](CO)C=C3F)c2n1,> 100
16,Nc1nc(O)c2ncn([C@H]3O[C@@H](CO)C=C3F)c2n1,> 100
17,O=c1ccn([C@@H]2O[C@@H](CO)C=C2F)c(=O)[nH]1,> 100
18,Nc1nc(=O)n([C@@H]2O[C@@H](CO)C=C2F)cc1F,> 100

# System: CCRF-CEM
# Assay: Cytotoxicity was evaluated in CEM cells
# Details: Homo sapiens
row,Structure (SMILES),IC50 [µM]
1,Nc1nc(F)nc2c1ncn2[C@@H]1O[C@@H](CO)C=C1F,> 100
2,OC[C@H]1C=C(F)[C@H](n2cnc3c(O)ncnc32)O1,> 100
3,Nc1ncnc2c1ncn2[C@@H]1O[C@@H](CO)C=C1F,> 100
4,Cc1cn([C@@H]2O[C@@H](CO)C=C2F)c(=O)[nH]c1=O,> 100
5,Nc1nc(Cl)c2ncn([C@@H]3O[C@@H](CO)C=C3F)c2n1,28.2
6,Nc1nc(O)c2ncn([C@@H]3O[C@@H](CO)C=C3F)c2n1,> 100
7,Nc1ccn([C@H]2O[C@@H](CO)C=C2F)c(=O)n1,> 100
8,Nc1ncnc2c1ncn2[C@H]1O[C@@H](CO)C=C1F,> 100
9,Nc1nc(=O)n([C@H]2O[C@@H](CO)C=C2F)cc1F,> 100
10,Nc1ccn([C@@H]2O[C@@H](CO)C=C2F)c(=O)n1,> 100
11,Nc1nc(F)nc2c1ncn2[C@H]1O[C@@H](CO)C=C1F,19.5
12,O=c1ccn([C@H]2O[C@@H](CO)C=C2F)c(=O)[nH]1,> 100
13,Cc1cn([C@H]2O[C@@H](CO)C=C2F)c(=O)[nH]c1=O,> 100
14,OC[C@H]1C=C(F)[C@@H](n2cnc3c(O)ncnc32)O1,> 100
15,Nc1nc(Cl)c2ncn([C@H]3O[C@@H](CO)C=C3F)c2n1,> 100
16,Nc1nc(O)c2ncn([C@H]3O[C@@H](CO)C=C3F)c2n1,> 100
17,O=c1ccn([C@@H]2O[C@@H](CO)C=C2F)c(=O)[nH]1,> 100
18,Nc1nc(=O)n([C@@H]2O[C@@H](CO)C=C2F)cc1F,> 100

# System: PBMC
# Assay: Cytotoxicity was evaluated in human peripheral blood mononuclear (PBM) cells
# Details: not given
row,Structure (SMILES),IC50 [µM]
1,Nc1nc(F)nc2c1ncn2[C@@H]1O[C@@H](CO)C=C1F,> 100
2,OC[C@H]1C=C(F)[C@H](n2cnc3c(O)ncnc32)O1,> 100
3,Nc1ncnc2c1ncn2[C@@H]1O[C@@H](CO)C=C1F,> 100
4,Cc1cn([C@@H]2O[C@@H](CO)C=C2F)c(=O)[nH]c1=O,> 100
5,Nc1nc(Cl)c2ncn([C@@H]3O[C@@H](CO)C=C3F)c2n1,26.6
6,Nc1nc(O)c2ncn([C@@H]3O[C@@H](CO)C=C3F)c2n1,> 100
7,Nc1ccn([C@H]2O[C@@H](CO)C=C2F)c(=O)n1,> 100
8,Nc1ncnc2c1ncn2[C@H]1O[C@@H](CO)C=C1F,> 100
9,Nc1nc(=O)n([C@H]2O[C@@H](CO)C=C2F)cc1F,> 100
10,Nc1ccn([C@@H]2O[C@@H](CO)C=C2F)c(=O)n1,> 100
11,Nc1nc(F)nc2c1ncn2[C@H]1O[C@@H](CO)C=C1F,25.8
12,O=c1ccn([C@H]2O[C@@H](CO)C=C2F)c(=O)[nH]1,> 100
13,Cc1cn([C@H]2O[C@@H](CO)C=C2F)c(=O)[nH]c1=O,> 100
14,OC[C@H]1C=C(F)[C@@H](n2cnc3c(O)ncnc32)O1,> 100
15,Nc1nc(Cl)c2ncn([C@H]3O[C@@H](CO)C=C3F)c2n1,> 100
16,Nc1nc(O)c2ncn([C@H]3O[C@@H](CO)C=C3F)c2n1,> 100
17,O=c1ccn([C@@H]2O[C@@H](CO)C=C2F)c(=O)[nH]1,> 100
18,Nc1nc(=O)n([C@@H]2O[C@@H](CO)C=C2F)cc1F,> 100
19,Cc1cn([C@H]2C[C@H](N=[N+]=[N-])[C@@H](CO)O2)c(=O)[nH]c1=O [ZIDOVUDINE],> 100

# System: Human immunodeficiency virus 1
# Assay: Evaluated for anti-HIV activity
# Format: functional, organism-based
# Details: not given
# Outline: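 Human peripheral blood mononuclear (PBM) cells infected with HIV-1; antiviral potency reported as EC50 (μM); AZT run as positive control.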
row,Structure (SMILES),EC50 [µM]
1,O=c1ccn([C@H]2O[C@@H](CO)C=C2F)c(=O)[nH]1,> 100
2,Cc1cn([C@H]2O[C@@H](CO)C=C2F)c(=O)[nH]c1=O,> 100
3,OC[C@H]1C=C(F)[C@@H](n2cnc3c(O)ncnc32)O1,4.7
4,Nc1nc(Cl)c2ncn([C@H]3O[C@@H](CO)C=C3F)c2n1,> 100
5,Nc1nc(O)c2ncn([C@H]3O[C@@H](CO)C=C3F)c2n1,> 100
6,O=c1ccn([C@@H]2O[C@@H](CO)C=C2F)c(=O)[nH]1,> 100
7,Nc1nc(=O)n([C@@H]2O[C@@H](CO)C=C2F)cc1F,> 100

# The remaining lines, values ahead:
row,EC50 [µM],Structure (SMILES)
1,> 100,Nc1nc(F)nc2c1ncn2[C@@H]1O[C@@H](CO)C=C1F
2,> 100,OC[C@H]1C=C(F)[C@H](n2cnc3c(O)ncnc32)O1
3,47.6,Nc1ncnc2c1ncn2[C@@H]1O[C@@H](CO)C=C1F
4,> 100,Cc1cn([C@@H]2O[C@@H](CO)C=C2F)c(=O)[nH]c1=O
5,14.5,Nc1nc(Cl)c2ncn([C@@H]3O[C@@H](CO)C=C3F)c2n1
6,76.9,Nc1nc(O)c2ncn([C@@H]3O[C@@H](CO)C=C3F)c2n1
7,0.51,Nc1ccn([C@H]2O[C@@H](CO)C=C2F)c(=O)n1
8,1.5,Nc1ncnc2c1ncn2[C@H]1O[C@@H](CO)C=C1F
9,0.17,Nc1nc(=O)n([C@H]2O[C@@H](CO)C=C2F)cc1F
10,> 100,Nc1ccn([C@@H]2O[C@@H](CO)C=C2F)c(=O)n1
11,2.2,Nc1nc(F)nc2c1ncn2[C@H]1O[C@@H](CO)C=C1F

# Source: ChEMBL document CHEMBL1132629, “Synthesis and anti-HIV and anti-HBV activities of 2'-fluoro-2', 3'-unsaturated L-nucleosides” (J Med Chem, 1999)
